Test results published in publication PMC2975716 (Journal of Lipid Research, 2010).
Residue numbers refer to the chain shown, from its start. Where two headings read alike, the source gives them in different places. Marks after values point to notes of the source that are not given here.

Key:
CETP [1] = target: T1, CETP (Homo sapiens, UniProt P11597); experiment: Transfer of CE from HDL to LDL, scintillation proximity assay; assay type: biochemical
T1 sequence (P11597 18-493): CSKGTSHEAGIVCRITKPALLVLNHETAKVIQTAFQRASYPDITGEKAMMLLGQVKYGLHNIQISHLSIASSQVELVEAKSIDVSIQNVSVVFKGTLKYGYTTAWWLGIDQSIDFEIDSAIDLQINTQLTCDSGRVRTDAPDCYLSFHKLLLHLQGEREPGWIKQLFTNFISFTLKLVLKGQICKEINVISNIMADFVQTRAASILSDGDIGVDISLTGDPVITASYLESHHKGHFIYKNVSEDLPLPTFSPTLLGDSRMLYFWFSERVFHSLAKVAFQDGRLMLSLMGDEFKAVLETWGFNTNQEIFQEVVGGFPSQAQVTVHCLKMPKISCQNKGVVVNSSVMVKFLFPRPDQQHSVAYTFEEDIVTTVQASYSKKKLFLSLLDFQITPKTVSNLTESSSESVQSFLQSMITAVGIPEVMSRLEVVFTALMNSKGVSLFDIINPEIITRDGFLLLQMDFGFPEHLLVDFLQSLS

C13S CETP = target: T2, C13S CETP (Homo sapiens, UniProt P11597, C30S); experiment: Transfer of CE from HDL to LDL, scintillation proximity assay, C13S mutant; assay type: biochemical
T2 sequence (P11597 18-493 C30S): T1 sequence (P11597 18-493) with C13S

CETP [2] = target: T1, CETP; assay type: binding; details: 25 µM unlabeled compound, coincubation
CETP [3] = target: T1, CETP; assay type: binding; details: 25 µM unlabeled compound, […] label
Golden Syrian hamsters = experiment: In vivo macrophage-to-feces RCT study; parameters: species or system Golden Syrian hamster; details: dalcetrapib 100 mg/kg BID, torcetrapib 30 mg/kg QD, anacetrapib 30 mg/kg QD; for [3H]HDL / [3H]plasma: Day 3 after labeled macrophage injection; for [3H]HDL / [3H]plasma / Fecal [3H]total sterols / Fecal total radioactivity: mean ± SD; for Change in liver radioactivity compared with vehicle: day 10, data not shown; for Fecal [3H]total sterols: sum of [3H]neutral sterols and [3H]bile acids; for Fecal [3H]total sterols / Fecal total radioactivity: day 0-10; for Fecal total radioactivity: whole fecal homogenates
[4] = cited from earlier work
PLTP [5] = target: T3, PLTP (Homo sapiens, UniProt P55058); details: concentrations up to 30 µM; cited from earlier work
T3 sequence (P55058 18-493, species assumed): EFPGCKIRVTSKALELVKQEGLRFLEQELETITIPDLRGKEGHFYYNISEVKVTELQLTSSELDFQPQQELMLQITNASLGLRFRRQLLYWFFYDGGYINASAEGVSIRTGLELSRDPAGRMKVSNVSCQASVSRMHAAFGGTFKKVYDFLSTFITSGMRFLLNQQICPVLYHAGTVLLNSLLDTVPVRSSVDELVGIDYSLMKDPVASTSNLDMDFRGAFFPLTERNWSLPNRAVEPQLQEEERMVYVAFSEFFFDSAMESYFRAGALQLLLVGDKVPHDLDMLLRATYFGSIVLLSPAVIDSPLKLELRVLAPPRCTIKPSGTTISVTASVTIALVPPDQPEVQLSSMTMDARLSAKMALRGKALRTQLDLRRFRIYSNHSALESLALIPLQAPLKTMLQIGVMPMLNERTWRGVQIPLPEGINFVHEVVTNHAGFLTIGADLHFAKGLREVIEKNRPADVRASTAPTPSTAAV

CETP [6] = target: T1, CETP; experiment: CETP ELISA with different capture antibodies, in vitro addition to human plasma; details: 0.01-10 µM
How it was run: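 Test compound dilution series (0.01–10 µM) made in this plasma, held 3 h at 37°C, then assayed by JHC-1-capture/6/6-HRP and 6/2-capture/6/17-HRP ELISAs. Duplicates per donor (n = 14); mean with SD.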

CETP [7] = target: T1, CETP; experiment: SPR; assay type: binding; details: 5 µM, 60 s, before and after dalcetrapib-thiol injections
CETP [8] = target: T1, CETP; experiment: CETP ELISA on plasma of healthy subjects after single oral 600 mg dalcetrapib; assay type: in vivo; details: 22 healthy volunteers
PLTP [9] = target: T3, PLTP; experiment: PLTP activity; assay type: biochemical; details: concentrations up to 30 µM; data not shown
[10] = tested on: CETP-induced pre-β-HDL formation; experiment: Quantification of pre-β-HDL by ELISA in incubated human plasma; assay type: biochemical; details: endogenous CETP only, 21 h at 37°C
How it was run: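 Human plasma with endogenous CETP at 1.25 μg/ml, no rhCETP added, incubated 21 h at 37°C with or without test compound (0.1, 1, 3, 10 µM). Pre-β-HDL quantified by a pre-β1-selective ELISA. Dose effects assessed by ANCOVA with nested factor.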

JHC-1 = experiment: Binding to antibody JHC-1
[11] = assay type: in vivo, human; details: healthy volunteers, single oral dose 600 mg dalcetrapib
[12] = read-out: IC50 for transfer of CE from HDL to LDL by rhCETP, mean ± SEM, CETP 0.5 µg/ml, 3 h at 37°C
[13] = read-out: IC50 for transfer of CE from HDL to LDL by C13S CETP mutant, mean ± SEM, CETP 0.5 µg/ml, 3 h at 37°C
[14] = human plasma of seven donors, 3 h at 37°C

| SMILES | IC50 (CETP [1]; [12]) [nM] | IC50 (C13S CETP; [13]) [nM] | Effect on binding of [14C]torcetrapib to immobilized rhCETP (CETP [2]) | Decrease in amount of [14C]torcetrapib bound to immobilized rhCETP (CETP [2]) [%] | Change in CETP epitope detection, ELISA with capture antibody 6/2 (CETP [6]; [14]) | Displacement of [14C]dalcetrapib-thiol bound to rhCETP (CETP [3]; with 5 mM TCEP) | [3H]HDL (Golden Syrian hamsters) | [3H]plasma (Golden Syrian hamsters) [kBq/ml] | Change in liver radioactivity compared with vehicle (Golden Syrian hamsters) [%] | Fecal [3H]total sterols (Golden Syrian hamsters) | Fecal total radioactivity (Golden Syrian hamsters) | also measured |
| --- | --- | --- | --- | --- | --- | --- | --- | --- | --- | --- | --- | --- |
| CCC(CC)CC1(C(=O)Nc2ccccc2SSc2ccccc2NC(=O)C2(CC(CC)CC)CCCCC2)CCCCC1 [dalcetrapib-disulfide] | 35.2 ± 2.8 | > 100000 | unaffected |  |  |  |  |  |  |  |  |  |
| CCC(CC)CC1(C(=O)Nc2ccccc2SC(=O)C(C)C)CCCCC1 [dalcetrapib] |  |  | unaffected |  | no change in epitope detection | displaced | 0.28 ± 0.04^c kBq/ml | 0.74 ± 0.05 | −42.2 | 12.5 ± 0.5^b % of injected | 17.5 ± 0.5^c % of injected | IC50 (CETP [1]): 205 ± 96.3 nM; Concentration at which maximum decrease in JHC-1 epitope detection is reached (CETP [6]; human plasma in vitro): 0.5 µM; Concentration from which CETP detection by JHC-1 is decreased (CETP [6]; human plasma in vitro): ≥ 0.1 µM; Change in CETP detection with 6/2 as capture antibody (CETP [8]): no change was detected; Decrease in CETP detection by the JHC-1-based ELISA (CETP [8]; P < 0.001): 30%; Effect on PLTP activity (PLTP [9]): neither inhibit nor increase PLTP activity; Increase in pre-β-HDL ([10]; 1 µM, NS): 4%; Increase in pre-β-HDL ([10]; 3 µM, P < 0.05): 13%; Increase in pre-β-HDL ([10]; 10 µM, P < 0.01): 16%; IC50 (C13S CETP): > 100000 nM; Raise of HDL-C in humans ([4]; dose of 600 mg): up to 36% |
| CCC(CC)CC1(C(=O)Nc2ccccc2S)CCCCC1 [dalcetrapib-thiol] | 23.7 ± 1.9 | > 100000 | only marginally decreased |  |  | did occur when TCEP was present |  |  |  |  |  | Binding to JHC-1 (JHC-1): did not bind; Maximum plasma dalcetrapib-thiol level [11]: 628.7 ng/mL; Time of maximum plasma dalcetrapib-thiol level [11]: 4 h; t1/2 ([11]; mean ± SD): 25.5 ± 3.9 h; Displacement of [14C]dalcetrapib-thiol bound to rhCETP (CETP [3]; absence of TCEP, data not shown): not observed |

Second part, led by results:

| IC50 (CETP [1]; [12]) [nM] | IC50 (C13S CETP; [13]) [nM] | Effect on binding of [14C]torcetrapib to immobilized rhCETP (CETP [2]) | Decrease in amount of [14C]torcetrapib bound to immobilized rhCETP (CETP [2]) [%] | Change in CETP epitope detection, ELISA with capture antibody 6/2 (CETP [6]; [14]) | SMILES | Displacement of [14C]dalcetrapib-thiol bound to rhCETP (CETP [3]; with 5 mM TCEP) | [3H]HDL (Golden Syrian hamsters) | [3H]plasma (Golden Syrian hamsters) [kBq/ml] | Change in liver radioactivity compared with vehicle (Golden Syrian hamsters) [%] | Fecal [3H]total sterols (Golden Syrian hamsters) | Fecal total radioactivity (Golden Syrian hamsters) | also measured |
| --- | --- | --- | --- | --- | --- | --- | --- | --- | --- | --- | --- | --- |
|  |  |  | 60 |  | COc1cc(F)c(C(C)C)cc1-c1ccc(C(F)(F)F)cc1CN1C(=O)O[C@H](c2cc(C(F)(F)F)cc(C(F)(F)F)c2)[C@@H]1C [anacetrapib] | neither torcetrapib nor anacetrapib affected | 0.34 ± 0.07^c kBq/ml | 0.79 ± 0.11 | −9.2 | 9.7 ± 0.9 % of injected | 13.2 ± 1.5 % of injected | Raise of plasma HDL-C in humans [4]: up to 130% |
|  |  |  | 82 | no change in epitope detection | CCOC(=O)N1c2ccc(C(F)(F)F)cc2[C@@H](N(Cc2cc(C(F)(F)F)cc(C(F)(F)F)c2)C(=O)OC)C[C@H]1CC [torcetrapib] | neither torcetrapib nor anacetrapib affected | 0.32 ± 0.07^c kBq/ml | 0.77 ± 0.11 | −28.1 | 11.5 ± 0.5^b % of injected | 16.5 ± 0.5^c % of injected | Effect on PLTP activity (PLTP [5]): neither inhibit nor increase PLTP activity; Change in CETP epitope detection, ELISA with capture antibody JHC-1 (CETP [6]; [14]): did not change epitope detection; Binding to rhCETP following saturation of the dalcetrapib binding site (SPR) (CETP [7]): remained unchanged; Fecal sterol excretion in clinical studies [4]: not associated with an increase in fecal sterol excretion |
